Test results reported in PMC7239729 (Pharmacology, biochemistry, and behavior, 2020).
Several values for one entry are separate records, joined by “and”; a condition that tells them apart may be missing. Identical values can stand only once. Like-named read-outs stand apart in the source and are kept apart here.

What was measured:
[1] = test system: hCB1 receptors; conditions: ref Wouters et al., 2019; cited from earlier work
[2] = biological target: T1, hCB1 receptor (Homo sapiens, UniProt P21554); test: biochemical; format: biochemical
[3] = rat liver microsome incubation; format: in vitro ADME
Procedure, shortened: (§1)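 Pooled liver microsomes (rat: IGS Sprague-Dawley; human: pooled) at 1 mg protein/mL final with 1 mM NADPH in 50 mM potassium phosphate, pH 7.4, 3 mM MgCl2. Mix preincubated 5 min at 37 °C, then test compound added to 1 μM. Triplicate incubations at 37 °C. Samples at 0, 5, 10, 30 and 60 min quenched in acetonitrile, then extracted with acetonitrile (3:1) and analysed by LC-MS/MS.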

[4] = rat plasma pharmacokinetics; format: in vivo
Procedure, shortened: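 Four 49-day-old male Long-Evans rats with jugular vein catheters, housed singly in metabolite cages. Test compound given i.p. at 3 mg/kg (3 mg/mL in 7.8% polysorbate 80/92.2% saline). Blood drawn 0.25 h before dosing and 0.25, 0.5, 1, 2, 4, 8 and 24 h after, into chilled K3EDTA. Plasma separated at 4 °C, extracted with acetonitrile (3:1) and analysed by LC-MS/MS.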

[5] = test system: male ICR mice; test: cannabinoid tetrad in mice; format: in vivo, mouse
[6] = biological target: human CB2 (hCB2) receptor (Homo sapiens, UniProt P34972); test: [3H]CP55,940 competition binding, hCB2 HEK293 membranes
[7] = biological target: T2, hCB2 receptor (Homo sapiens, UniProt P34972); test: inhibition of forskolin-stimulated cAMP production; format: cell-based; conditions: for CP55,940 more potent than the compound: hCB2, cAMP
[8] = human liver microsome incubation; format: in vitro ADME
Procedure, shortened: as §1

[9] = test system: mice trained to discriminate THC (5.6 mg/kg, i.p.) from vehicle; test: THC drug discrimination in mice; format: in vivo, mouse; conditions: for substitution for THC / effect on response rates compared to vehicle: i.p.; for substitution for THC: EG-018 10 – 100 mg/kg, full substitution ≥ 80% drug-aperture responding; for effect on response rates compared to vehicle: substitution tests; for ED50: Mus musculus
[10] = biological target: human CB1 (hCB1) receptor (Homo sapiens, UniProt P21554); format: binding; conditions: at both receptors (hCB1 and hCB2)
[11] = biological target: T1, hCB1 receptor; test: cell-based; format: cell-based
[12] = biological target: T2, hCB2 receptor; test: agonist-stimulated [35S]GTPγS binding, hCB2 HEK293 membranes; format: biochemical; conditions: for CP55,940 more potent than the compound: hCB2, [35S]GTPγS; for CP55,940 greater efficacy than the compound: hCB2, [35S]GTPγS Emax
[13] = metabolite analysis in mouse urine; format: in vivo; conditions: mice, 30 mg/kg i.p., pooled 24 h urine, LC-MS
[14] = biological target: CB1; conditions: read-out: affinity; ref Wiley et al., 2015; cited from earlier work
[15] = test system: mice; conditions: ref Wiley et al., 2015, cited from earlier work
[16] = same dosing procedure; ref Kevin et al., 2017b; cited from earlier work
[17] = Sprague-Dawley, rat, pooled rat liver microsomes, pH 7.4
[18] = male, Long-Evans, rat, plasma, ip, 3 mg/kg
[19] = i.p., 30 min, THC 3, 10 or 56 mg/kg, EG-018 1-100 mg/kg
[20] = i.p., THC 3, 10 or 56 mg/kg, EG-018 1-100 mg/kg
[21] = HEK293, read-out: % of CP55,940 Emax
[22] = human, pooled human liver microsomes, pH 7.4
[23] = rimonabant 3 mg/kg i.v. 10 min before EG-018 56 mg/kg i.v.

T2 sequence (P34972 whole entry): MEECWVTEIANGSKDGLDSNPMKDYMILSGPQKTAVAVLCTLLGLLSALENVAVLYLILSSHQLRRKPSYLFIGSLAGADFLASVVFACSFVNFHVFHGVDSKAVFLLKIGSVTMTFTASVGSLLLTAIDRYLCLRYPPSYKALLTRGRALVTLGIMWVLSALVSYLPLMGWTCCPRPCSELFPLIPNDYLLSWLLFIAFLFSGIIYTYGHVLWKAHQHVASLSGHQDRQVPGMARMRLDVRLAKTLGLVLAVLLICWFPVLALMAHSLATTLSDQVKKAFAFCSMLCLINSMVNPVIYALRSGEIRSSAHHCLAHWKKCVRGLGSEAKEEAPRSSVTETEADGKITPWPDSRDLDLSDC
Sequence of human CB2 (hCB2) receptor (P34972 whole entry): as above
T1 sequence (P21554 whole entry): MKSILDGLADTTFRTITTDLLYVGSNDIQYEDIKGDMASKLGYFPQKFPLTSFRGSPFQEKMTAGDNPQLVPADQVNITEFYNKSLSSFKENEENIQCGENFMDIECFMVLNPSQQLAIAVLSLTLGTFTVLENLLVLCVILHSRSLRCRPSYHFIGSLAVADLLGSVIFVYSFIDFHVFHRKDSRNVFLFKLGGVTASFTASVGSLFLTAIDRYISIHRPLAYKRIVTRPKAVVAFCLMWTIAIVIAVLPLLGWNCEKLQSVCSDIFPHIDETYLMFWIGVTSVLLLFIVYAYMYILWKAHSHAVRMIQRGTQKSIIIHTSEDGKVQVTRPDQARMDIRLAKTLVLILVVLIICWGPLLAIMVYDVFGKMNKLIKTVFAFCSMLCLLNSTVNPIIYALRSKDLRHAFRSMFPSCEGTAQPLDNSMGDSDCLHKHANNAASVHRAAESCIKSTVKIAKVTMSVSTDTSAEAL
Sequence of human CB1 (hCB1) receptor (P21554 whole entry): as above

CCCCCCC(C)(C)c1ccc([C@@H]2C[C@H](O)CC[C@H]2CCCO)c(O)c1 [CP55,940, reference compound]
greater potency for mini-Gαi over beta arrestin-2 [1]: four-fold shift in potency

CCCCCn1c2ccccc2c2cc(C(=O)c3cccc4ccccc34)ccc21 [EG-018, Naphthalen-1-yl(9-pentyl-9H-carbazol-3-yl)methanone]
less potent than CP55,940 ([2]; hCB1, [35S]GTPγS): approximately 90 fold | CP55,940 greater efficacy than the compound ([2]; hCB1, [35S]GTPγS Emax): 3.5 fold | less efficacy than THC ([2]; hCB1, [35S]GTPγS Emax): approximately 2 fold | activity in [35S]GTPγS binding ([2]; initial studies, ligands not pre-equilibrated prior to addition of [35S]GTPγS (data not shown)): appeared to be inactive | Emax ([2]; read-out: % of CP55,940 Emax): 28% | Emax ([2]; read-out: Emax±SEM): 73.9 ± 9.12% | half-life at 1 μM [3, 17]: 4.29 min | microsomal CLint at 1 μM [3, 17]: 160 µL/min/mg | CLH (mL/min/kg body wt.) ([3]; rat liver microsomes, estimated hepatic clearance): 46.39 mL/min/kg body wt. | CLint (mL/min/kg body wt.) ([3]; rat liver microsomes, estimated intrinsic clearance): 290.77 mL/min/kg body wt. | ER ([3]; rat liver microsomes, extraction ratio): 0.84 | AUC(0-inf) [4, 18]: 168 ng·h/mL | AUC(0-t) [4, 18]: 154 ng·h/mL | Cmax [4, 18]: 26 ng/mL | Tmax [4, 18]: 2 h | half-life ([4]; male, Long-Evans, rat, plasma, ip, 3 mg/kg, Half life (h), rat plasma, 3 mg/kg i.p.): 2.5 h | CL/F (mL/min/kg body wt.) ([4]; rat plasma, 3 mg/kg i.p., observed apparent clearance): 520.93 mL/min/kg body wt. | Half life ([4]; rat plasma, 3 mg/kg i.p., 3 mg/kg): 2.53 h | antinociception (tail-flick) ([5]; 56 mg/kg i.v.): did not significantly elicit antinociceptive behavior | catalepsy (ring immobility) ([5]; 56 mg/kg i.v.): catalepsy | rectal temperature ([5]; 56 mg/kg i.v.): hypothermia | locomotor activity ([5]; 56 mg/kg i.v., 5 min): hypomotility | locomotor activity [5, 19]: did not produce significant effects in any of the four assays | antinociception (tail-flick) [5, 20]: did not produce significant effects in any of the four assays | catalepsy (ring immobility) [5, 20]: did not produce significant effects in any of the four assays | rectal temperature [5, 20]: did not produce significant effects in any of the four assays | Ki ([6]; Ki (nM), hCB2, HEK293 membranes, [3H]CP55,940): 8 nM and 7.76 nM | greater affinity for hCB2 over hCB1 ([6]; Ki ratio hCB1/hCB2): approximately 3 fold | EC50 [7]: 182 nM | Emax [7, 21]: 48% | Emax ([7]; HEK293, read-out: Emax±SEM): 28.1 ± 6.14% | CP55,940 more potent than the compound [7]: 114 fold | CLH (mL/min/kg body wt.) ([8]; human liver microsomes, estimated hepatic clearance): 19.03 mL/min/kg body wt. | CLint (mL/min/kg body wt.) ([8]; human liver microsomes, estimated intrinsic clearance): 393.09 mL/min/kg body wt. | ER ([8]; human liver microsomes, extraction ratio): 0.95 | half-life at 1 μM [8, 22]: 2.04 min | microsomal CLint at 1 μM [8, 22]: 340 µL/min/mg | substitution for THC [9]: did not substitute for THC at any dose | effect on response rates compared to vehicle [9]: Neither THC nor EG-018 significantly affected response rates | lower affinity than CP55,940 [10]: 10- to 40 fold | Emax [11, 21]: 73% | Emax ([11]; HEK293, read-out: Emax±SEM): 32.9 ± 2.27% | CP55,940 more potent than the compound ([11]; hCB1, cAMP): 53 fold | EC50 [12]: 11.3 nM | CP55,940 more potent than the compound [12]: 12 fold | CP55,940 greater efficacy than the compound [12]: 2.5 fold | Emax ([12]; read-out: % of CP55,940 Emax): 40% | Emax ([12]; read-out: Emax±SEM): 46.2 ± 2.72% | greater potency for mini-Gαi over beta arrestin-2 [1]: 26 fold | parent compound or metabolites in urine [13]: No intact parent compound or metabolites were identified

O=C(c1cccc2ccccc12)c1nc2ccccc2n1CCCCCF [FUBIMINA]
Ki [14]: 296 nM | tetrad effects ([15]; 56 mg/kg i.v.): produced marked tetrad effects in all four measures | tetrad effects ([15]; doses up to 100 mg/kg i.p.): largely without effect

CCCCCn1nc(C(=O)Nc2cccc3ccccc23)c2ccccc21 [MN-18]
Tmax [16]: ~2.5 h

CCCCCn1cc(C(=O)Nc2cccc3ccccc23)c2ccccc21 [NNEI]
Tmax [16]: approximately 0.5 hours

CCCCCc1cc(O)c2c(c1)OC(C)(C)[C@@H]1CCC(C)=C[C@@H]21 [THC, delta-9-tetrahydrocannabinol]
locomotor activity [5, 19]: hypomotility | antinociception (tail-flick) [5, 20]: anti-nociception | catalepsy (ring immobility) [5, 20]: catalepsy | rectal temperature [5, 20]: hypothermia | Emax [7, 21]: 45% | Emax ([7]; HEK293, read-out: Emax±SEM): 27.3 ± 3.68% | CP55,940 more potent than the compound [7]: 26 fold | ED50 ([9]; ip, read-out: ED50, substitution for THC): 2.2 mg/kg | ED50 ([9]; ip, read-out: ED50 of THC after EG-018 pretreatment): 1.2 mg/kg | ED50 ([9]; read-out: ED50 of THC after vehicle pretreatment): 1.5 mg/kg | substitution for THC [9]: fully substituted for itself | effect on response rates compared to vehicle [9]: Neither THC nor EG-018 significantly affected response rates

CCCCC/C=C\C/C=C\C/C=C\C/C=C\CCCC(=O)NCCO [anandamide]
CP55,940 more potent than the compound [12]: 200 fold | CP55,940 greater efficacy than the compound [12]: 2.5 fold | Emax ([12]; read-out: Emax±SEM): 49.2 ± 2.25%

Cc1c(C(=O)NN2CCCCC2)nn(-c2ccc(Cl)cc2Cl)c1-c1ccc(Cl)cc1 [rimonabant, reference compound]
antagonism of EG-018-induced catalepsy [5, 23]: attenuated catalepsy | antagonism of EG-018-induced hypomotility [5, 23]: did not significantly reduce | antagonism of EG-018-induced hypothermia [5, 23]: did not significantly reduce hypothermia | antagonism of FUBIMINA tetrad effects ([15]; rimonabant 3 mg/kg i.v. before FUBIMINA 56 mg/kg i.v.): reversed
